Granule exo inh = LAMP-1 surface exposure blockers, TALL-104 cells – cell-based, flow cytometry, MLPCN library, primary screen; hit rate 0.66% among 360,000; TALL-104 LAMP-1 surface exposure; cells stimulated with thapsigargin and PMA; inhibition, % at 10 µM;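 active means inhibition above about 55%, limit read from the data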
CendR NRP1 mod = modulators of CendR peptide binding to NRP-1, primary screen, biochemical, fluorescence polarization, uHTS; FAM-RPARPAR peptide binding to NRP-1; AID 602438, 2012; Neuropilin-1 (Homo sapiens), O14786; hit rate 0.85% among 360,000; inhibition, % at 25 µM;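 active means inhibition or corrected inhibition above about 18%, plus a signal ratio from 0.5 to 1.5, limit read from the data, passing the limit was not always enough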
V-ATPase pH = regulators of yeast V-ATPase proton pumping, primary screen, pHLuorin cytosolic pH fluorescence. S. cerevisiae. response, % at 10 µM. hit rate 0.37% among 350,000. AID 504577, 2011; in the data active means response mostly above about 7.3%, no sharp cut-off; inactive means mostly below about 5.4%; further: actives read high
ASAP1 GAP inh = inhibitors of human ASAP1 ArfGAP activity, primary screen, biochemical, fluorescence polarization; inhibition, % at 16.5 µM; Arf-GAP with SH3 domain, ANK repeat and PH domain-containing protein 1 (Homo sapiens), …; ASAP1-stimulated ARF1 GTP hydrolysis, GDP FP detection; hit rate 0.19% among 360,000; in the data active means inhibition above about 25%;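 further: 0% = vehicle with enzyme and substrate and 100% = no enzyme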
Target sequence (Q9ULH1 325-724 limits assumed): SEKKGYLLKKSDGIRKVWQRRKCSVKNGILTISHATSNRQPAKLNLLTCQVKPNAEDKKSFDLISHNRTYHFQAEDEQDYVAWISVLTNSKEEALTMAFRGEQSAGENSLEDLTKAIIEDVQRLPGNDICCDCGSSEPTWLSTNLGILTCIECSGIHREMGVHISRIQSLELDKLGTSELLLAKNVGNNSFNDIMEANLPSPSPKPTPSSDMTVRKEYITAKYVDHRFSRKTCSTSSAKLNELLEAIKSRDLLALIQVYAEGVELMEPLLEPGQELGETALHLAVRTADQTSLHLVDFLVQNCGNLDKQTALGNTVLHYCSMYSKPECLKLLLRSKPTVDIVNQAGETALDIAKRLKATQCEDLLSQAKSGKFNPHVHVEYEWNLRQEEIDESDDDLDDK
ARFGAP1 inh = inhibitors of rat ARFGAP1 GAP activity, primary screen, biochemical, fluorescence polarization, GDP tracer; ADP-ribosylation factor GTPase-activating protein 1 (Rattus norvegicus), Q62848; Arfgap1-stimulated ARF1 GTP hydrolysis, GDP FP detection; inhibition, % at 16.5 µM; hit rate 0.26% among 360,000; AID 651572, 2012;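 active means inhibition above a per-plate limit, mean inhibition of low control wells plus 3 SD, cut at about 25% in these data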;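 further: 0% = DMSO wells with enzyme and 100% = wells lacking Arfgap1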
Target sequence (Q62848 1-136 limits assumed): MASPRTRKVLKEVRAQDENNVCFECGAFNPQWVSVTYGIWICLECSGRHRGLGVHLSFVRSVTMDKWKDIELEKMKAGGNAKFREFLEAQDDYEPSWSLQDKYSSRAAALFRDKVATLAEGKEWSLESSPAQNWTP
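material = rat Arfgap1 catalytic domain, aa 1-136 | also added = human ARF1(Δ1-17)-GTP substrate | compound dosing = one concentration, 16.5 µM, DMSO 1.26% | times = GTP hydrolysis reaction 2 h at 25 °C | measured by = FP, GDP Alexa 633 tracer displaced from anti-GDP antibody, 620/688 nm | evaluation = percent inhibition of Arfgap1-stimulated GTP hydrolysis | replication = single well per compound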
Active calls of the source: *; x = no result given; ! = repeats disagree. Shown are actives, neighbours in structure and some others; about 2.2% of the full set was active somewhere.

SMILES | Granule exo inh | CendR NRP1 mod | V-ATPase pH | ASAP1 GAP inh | ARFGAP1 inh
COC(=O)[C@@]1(Cc2ccc(OC)cc2)[C@H]2c3cc(C(=O)N4CCCC4)n(Cc4ccc(OC)c(OC)c4)c3C[C@H]2CN1C(=O)c1ccccc1 | x | x | x | 7 | 9
Cc1ccc2cccc(OCC(=O)c3cc(C)n(Cc4ccco4)c3C)c2n1 | x | x | x | 14 | 2
Nc1c(S(=O)(=O)O)cc(NC(=O)c2ccccc2)c2c1C(=O)c1ccccc1C2=O | -7 | 27* | 1 | x | x
Cc1cc2c(N)cccc2nn1 | 0 | 41* | -7 | 0 | -3
COc1ccccc1CN1CCNC(=O)C1CC(=O)NC1CCCCCC1 (configuration not stated) | -23 | 26* | 3 | -1 | 1
CC1CCN(C(=O)c2[nH]cnc2C(=O)NCc2ccccc2)CC1 | 11 | 20 | 2 | -4 | 4
CCCN1CCC(=O)N([C@H](CSc2ccc(Br)cc2)c2ccccc2)CC1 | -4 | 24* | 1 | -9 | 6
CCCn1cnnc1CNC(=O)[C@@H](Cc1ccccc1)NC(=O)[C@H]1O[C@@H](n2ccc(=O)[nH]c2=O)[C@H](O)[C@@H]1O | x | x | x | 8 | 6
c1ccc(C[C@H]2COc3c4ccccc4nn32)cc1 | -2 | 26* | x | -14 | 0
COc1ccc(C(=O)CN2C(=O)c3ccccc3C2=O)c(OC)c1C | 0 | -1 | 19* | x | x
N#CC1C(C#N)N2CCCN2C1c1ccc(Br)cc1 (configuration not stated) | 0 | 31* | -7 | -5 | 5
NC(=O)C1CCN(C2=C(NS(=O)(=O)c3ccccc3)C(=O)c3ccccc3C2=O)CC1 | -5 | 4 | 3 | -6 | 5
Cc1ccccc1NC(=O)c1cccc(NC(=O)CCC(=O)O)c1 | -2 | 23* | 0 | -8 | -4
Cc1cc(NC(=O)CN(C)CC(=O)Nc2ccc(Cl)cc2)no1 | 8 | 19* | -2 | -12 | -15
OCCOCCn1c(C(CO)Nc2nc(-c3cccc(Br)c3)cs2)nc2ccccc21 (configuration not stated) | -17 | 23* | 2 | 10 | 8
O=[N+]([O-])c1ccc(N2CCCCC2)cc1 | -3 | 8 | -1 | -19 | 5
O=C(N[C@H](C(=O)N1CCC[C@H]1C(=O)NC1CCCC1)C1CCCCC1)c1cccs1 | x | x | x | -13 | 7
Cc1csc(SCC(=O)Nc2cccc(S(=O)(=O)N3CCCC3)c2)n1 | 0 | 26* | 0 | 0 | 14
Cc1ccc(C(=O)Nc2cccc(C(F)(F)F)c2)cc1NC(=O)c1c[nH]c2cc(C(F)(F)F)ccc2c1=O | -3 | -16 | -1 | -4 | 0
Cc1cc(C(=O)COC(=O)Cn2c(C(F)(F)F)nc3ccccc32)c(C)n1Cc1ccco1 | 2 | 20* | 3 | -4 | 14
O=S1(=O)CCOCCCN1Cc1ccc(Cl)cc1 | 0 | 24* | -5 | -8 | 8
Cc1ccc(S(=O)(=O)NNC(=O)c2ccc(NC(=O)C3CC3)cc2)cc1 | 1 | 4 | 1 | 12 | -2
CC(C)(C)c1ccc(CNc2ccc([N+](=O)[O-])cn2)cc1 | -2 | 32* | 3 | 1 | 0
COc1cccc(CN(C)C(=O)Cn2cc(C)c(=O)[nH]c2=O)c1 | -5 | 11 | 1 | 5 | 14
Oc1ccc(/C=N/NC(=S)Nc2cccnc2)cc1 | -2 | 23* | 11 | 8 | 4
SMILES | Granule exo inh | CendR NRP1 mod | V-ATPase pH | ASAP1 GAP inh | ARFGAP1 inh
O=C(CSCc1ccc(Cl)cc1)Nc1ccc(O)cc1C(=O)O | -2 | 10 | -2 | -17 | -2
Cc1ccc(S(=O)(=O)/N=C2\C=C(NS(=O)(=O)c3ccccc3)C(=O)c3ccccc32)c(C)c1 | 0 | 20 | -6 | -8 | -4
O=C1/C(=C/c2ccncc2)SC(=S)N1Nc1ccccc1 | 61* | -17 | 2 | -7 | -4
COCC(=O)N1C[C@H]2CON(C)[C@H]2C[C@H]1c1cccc(-c2cc(Cl)cc(Cl)c2)c1 | x | x | x | 7 | 3
Cc1ccc(C(=O)COC(=O)CCN2C(=O)C3C4C=CC(C5CC45)C3C2=O)cc1 (configuration not stated) | 0 | -7 | 2 | 4 | -6
COc1ccccc1NC(=O)c1c(N=Cc2cccc([N+](=O)[O-])c2)cnn1C | 62* | 11 | -1 | 9 | 1
COc1cc([N+](=O)[O-])ccc1NC(=O)CCCOc1cccc(C)c1 | -1 | 20* | -3 | -3 | -3
Cc1cccc(NC(=O)N2CCC(NC(=O)C3CCCCC3)CC2)c1 | -16 | 7 | -1 | 4 | 0
O=C(NC1CCCC1)[C@@H]1CCCN1C(=O)[C@@H](NC(=O)N1CCOCC1)c1ccccc1 | x | x | x | 18 | 21
COC(=O)C1=C(C)N(Cc2ccccc2C(F)(F)F)C(=NCc2cc(OC)c(OC)c(OC)c2)NC1c1ccccc1 (configuration not stated) | x | x | x | 12 | 1
CCOC(=O)c1cc(CC)sc1NC(=O)Cc1ccsc1 | 3 | 22* | -1 | 6 | -7
O=C(O)c1ccc(C(=O)C(=O)c2ccccc2)cc1 | 1 | -3 | -2 | -14 | 2
CC(=NN(Cc1ccccc1)c1ccccc1)c1ccccc1 | -3 | 22* | -4 | 4 | -12
Nc1ccc(N=Nc2ccccc2)cc1[N+](=O)[O-] | -3 | 23* | 4 | 6 | -4
Cc1occc1C(=O)NC(C)CCc1ccccc1 (configuration not stated) | -2 | 24* | -1 | 3 | -11
Cc1ccc(NCC(=O)N/N=C/c2cccc(Oc3ccccc3)c2)cc1 | 22 | 41* | 4 | 5 | -1
O=C(C(=O)N1CCC(CNS(=O)(=O)c2ccccc2)CC1)c1cc2ccccc2o1 | x | x | x | 3 | -6
NC(=O)CC[C@H](NC(=O)c1ccc(F)cc1)C(=O)N1CCN(Cc2ccc3c(c2)OCO3)CC1 | -18 | 21* | -1 | -5 | -8
CN(C(=O)c1cccc(NC(=O)Cc2ccc(NC(=O)C3CCN(C(=O)c4ccccc4)CC3)cc2)c1)C1CCC1 | 4 | -14 | 0 | -2 | -8
O=C(N/N=C/c1ccc2c(c1)OCO2)c1ccc2c(c1)OCCO2 | 12 | -7 | -1 | 14 | -3
CN1CCN(c2ccc(NC(=S)NC(=O)/C=C/c3ccco3)cc2)CC1 | 57* | 4 | -1 | -12 | -7
